Common to all, as to format: functional
In experiment [1] the test system is MCF7. The experiment is described as follows: Estrogenic activity in human MCF7 cells assessed as drug level causing stimulation of cell proliferation equivalent to 100 pM estradiol after 96 hrs by alamar blue assay. The procedure, abridged:
(§1)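 Cells seeded at 10^4 per well in phenol red-free RPMI with 5% DCC-treated FBS. Compounds added in DMSO (vehicle control 1% DMSO) for 96 h at 37 °C, 5% CO2, with serial estradiol dilutions run alongside. Alamar Blue for 3 h, fluorescence ex 530/em 590 nm. Estradiol-equivalent concentration fitted by linear regression from at least five concentrations in quadruplicate.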
Background: Resazurin is reduced to fluorescent resorufin, in cell work by metabolically active cells.

For experiment [2], the system named is MCF7. As to the kind of experiment: Estrogenic activity in luciferase transfected human MCF7 cells assessed as drug level causing stimulation of cell proliferation equivalent to 10 pM estradiol by luciferase reporter gene assay. A digest of the protocol:
(§2)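 Reporter assay in MCF-7 or T47D cells transiently transfected with luciferase. Compounds tested from 0.01 to 10 µM. Luciferase induction is expressed as the compound concentration equivalent to the 10 or 100 pM estradiol response. Values come from linear regression over at least five concentrations in quadruplicate.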
On the technique in general: A reporter such as luciferase makes a cellular process visible.

Experiment [3] has as its system T47D. The experiment is described as follows: Estrogenic activity in human T47D cells assessed as drug level causing stimulation of cell proliferation equivalent to 100 pM estradiol after 96 hrs by alamar blue assay. A digest of the protocol:
as §1

Experiment [4] deals with MCF7. As to the kind of experiment: Estrogenic activity in luciferase transfected human MCF7 cells assessed as drug level causing stimulation of cell proliferation equivalent to 100 pM estradiol by luciferase reporter gene assay. The procedure, abridged:
as §2

The subject of experiment [5] is T47D. As to the kind of experiment: Estrogenic activity in human T47D cells assessed as drug level causing stimulation of cell proliferation equivalent to 10 pM estradiol after 96 hrs by alamar blue assay. The procedure, abridged: as §1
Experiment [6] relates to T47D. As to the kind of experiment: Estrogenic activity in luciferase transfected human T47D cells assessed as drug level causing stimulation of cell proliferation equivalent to 10 pM estradiol by luciferase reporter gene assay. A digest of the protocol: as §2
For experiment [7], the system named is T47D. The experiment is described as follows: Estrogenic activity in luciferase transfected human T47D cells assessed as drug level causing stimulation of cell proliferation equivalent to 100 pM estradiol by luciferase reporter gene assay. The procedure, abridged: as §2
The test system of experiment [8] is MCF7. The experiment is described as follows: Estrogenic activity in human MCF7 cells assessed as drug level causing stimulation of cell proliferation equivalent to 10 pM estradiol after 96 hrs by alamar blue assay. A digest of the protocol:
as §1

Active and inactive are the calls of the source. The rule behind the calls is not given here.

With `COc1ccc(C2COc3cc(O)ccc3C2=O)c(OC)c1OC` (stereo unspecified), the Activity in the experiment with MCF7 [1] was 46.3 µM; in the experiment with MCF7 [2], above 100 µM; in the experiment on T47D [3], above 100 µM; with MCF7 [4], above 100 µM; in the experiment with T47D [5] it was 6.1 µM; in the experiment on T47D [6], 3.3 µM. In addition, the Activity is above 100 µM in the experiment on T47D [7] and 2.5 µM in the experiment with MCF7 [8].

As for `COc1ccc(C2COc3cc(O)ccc3C2=O)c(O)c1` (stereo unspecified), the Activity is 45.3 µM in the experiment on MCF7 [1]; above 100 µM in the experiment with MCF7 [2]; 33.7 µM with T47D [3]; above 100 µM in the experiment on MCF7 [4]; 1.5 µM with T47D [5]; 7.3 µM in the experiment with T47D [6]. Further, the Activity is above 100 µM with T47D [7] and 5.7 µM in the experiment on MCF7 [8].

As to `COc1ccc(C2COc3cc(O)ccc3C2=O)cc1O` (stereo unspecified), the Activity in the experiment with MCF7 [1] is above 100 µM; in the experiment with MCF7 [2] it was above 100 µM; with T47D [3], above 100 µM; in the experiment with MCF7 [4] it was above 100 µM; with T47D [5], above 100 µM; in the experiment with T47D [6], 6 µM. In addition, the Activity in the experiment on T47D [7] is above 100 µM; in the experiment with MCF7 [8], 24.5 µM.

`COc1ccc([C@@H]2COc3cc(O)ccc3C2)c(OC)c1O`: the Activity was above 100 µM in the experiment on MCF7 [1]; 0.9 µM with MCF7 [2]; 6.4 µM in the experiment on T47D [3]; 7.8 µM with MCF7 [4]; 0.4 µM with T47D [5]; 6.3 µM in the experiment on T47D [6]. Besides, the Activity with T47D [7] and with MCF7 [8] was above 100 µM throughout.

`COc1cc(O)c([C@@H]2COc3cc(O)ccc3C2)cc1OC`: the Activity in the experiment with MCF7 [1] is 0.2 µM; with MCF7 [2], above 100 µM; with T47D [3], above 100 µM; in the experiment with MCF7 [4], above 100 µM; with T47D [5] it was 0.02 µM; in the experiment on T47D [6], above 100 µM. In addition, the Activity in the experiment on T47D [7] is above 100 µM; in the experiment with MCF7 [8], 1.1 µM.

On to `COc1cc(OC)c(-c2coc3cc(O)cc(O)c3c2=O)cc1OC`, for which the Activity was above 100 µM in the experiment with MCF7 [1]; 5.4 µM with MCF7 [2]; above 100 µM in the experiment on T47D [3]; 7.8 µM with MCF7 [4]; 0.1 µM in the experiment with T47D [5]; 6.3 µM in the experiment with T47D [6]. The Activity with T47D [7] and in the experiment with MCF7 [8] was above 100 µM throughout.

Consider `COc1ccc([C@H]2COc3cc(O)cc(O)c3C2=O)cc1O`, for which the Activity in the experiment on MCF7 [1] was above 100 µM; in the experiment on MCF7 [2], 0.6 µM; in the experiment on T47D [3], 5.7 µM; in the experiment with MCF7 [4], 2.7 µM; with T47D [5], 0.5 µM; in the experiment on T47D [6], 1.3 µM. For the same compound, the Activity in the experiment with T47D [7] was above 100 µM; with MCF7 [8], 2.9 µM.

As to `COc1ccc(-c2coc3cc(O)cc(O)c3c2=O)c(OC)c1`, the Activity is 19.6 µM with MCF7 [1]; above 100 µM in the experiment on MCF7 [2]; above 100 µM with T47D [3]; above 100 µM in the experiment with MCF7 [4]; 0.4 µM in the experiment on T47D [5]; 1.8 µM with T47D [6]. Further, the results for the Activity in the experiment on T47D [7] and with MCF7 [8] were 3.1 µM and 3.2 µM, respectively.

In the case of `COc1ccc([C@H]2COc3cc(O)ccc3C2=O)c(OC)c1O`, the Activity in the experiment on MCF7 [1] was 9.4 µM; with MCF7 [2] it was above 100 µM; in the experiment on T47D [3] it was 8.9 µM; with MCF7 [4], above 100 µM; in the experiment with T47D [5] it was 2.1 µM; in the experiment with T47D [6], 0.6 µM. Moreover, the Activity in the experiment with T47D [7] was above 100 µM; with MCF7 [8], 2.1 µM.

As to `COc1cc(-c2coc3cc(O)ccc3c2=O)ccc1O`, the Activity in the experiment on MCF7 [1] was above 100 µM; in the experiment with MCF7 [2], 1.1 µM; in the experiment with T47D [3], above 100 µM; in the experiment with MCF7 [4] it was 2.2 µM; in the experiment with T47D [5], above 100 µM; with T47D [6], 1.2 µM. The Activity came to 5.8 µM in the experiment with T47D [7] and 4.7 µM with MCF7 [8].

Take `COc1ccc([C@@H]2COc3cc(O)ccc3C2)c(O)c1`: the Activity in the experiment with MCF7 [1] was above 100 µM; with MCF7 [2] it was above 100 µM; with T47D [3], 0.2 µM; in the experiment on MCF7 [4], above 100 µM; in the experiment with T47D [5] it was 0.02 µM; with T47D [6], above 100 µM. Also, the Activity with T47D [7] and in the experiment with MCF7 [8] was above 100 µM throughout.

Regarding `COc1ccc(C2COc3c(ccc(O)c3O)C2)c(OC)c1O` (stereo unspecified), the outcome in the experiment with MCF7 [1], with MCF7 [2], in the experiment with T47D [3], in the experiment on MCF7 [4], in the experiment on T47D [5] and in the experiment on T47D [6] was inactive. The result with T47D [7] and in the experiment with MCF7 [8] was inactive.

For the compound `O=C1c2c(O)cc(O)cc2O[C@H](c2ccccc2)[C@H]1O`, the result in the experiment on MCF7 [1], with MCF7 [2], with T47D [3], in the experiment on MCF7 [4], in the experiment with T47D [5] and in the experiment with T47D [6] was inactive. Also, the result with T47D [7] and with MCF7 [8] was inactive.

Take `COc1cc2c(cc1O)C1c3ccc(O)cc3OCC1O2` (racemic): the outcome in the experiment on MCF7 [1], in the experiment with MCF7 [2], in the experiment with T47D [3], in the experiment with MCF7 [4], in the experiment with T47D [5] and in the experiment with T47D [6] was inactive. In addition, the outcome in the experiment on T47D [7] and in the experiment with MCF7 [8] was inactive.

As to `COc1ccc(-c2coc3cc(O)ccc3c2=O)c(OC)c1` [2'-METHOXYFORMONETIN], the Activity in the experiment on MCF7 [1] was 5.2 µM; with MCF7 [2], above 100 µM; in the experiment on T47D [3], 1.7 µM; in the experiment on MCF7 [4] it was above 100 µM; with T47D [5], 0.01 µM; in the experiment on T47D [6] it was 1.8 µM. The Activity in the experiment on T47D [7] was 6.2 µM; in the experiment with MCF7 [8], 0.3 µM.

Consider `COc1ccc(-c2coc3cc(O)cc(O)c3c2=O)cc1` [BIOCHANIN], for which the Activity in the experiment on MCF7 [1] is 3.8 µM; in the experiment with MCF7 [2], above 100 µM; in the experiment on T47D [3], 0.5 µM; in the experiment on MCF7 [4] it was above 100 µM; in the experiment on T47D [5] it was 0.3 µM; in the experiment with T47D [6], 0.01 µM. Also, the figures for the Activity in the experiment with T47D [7] and in the experiment with MCF7 [8] were 0.01 µM and 0.3 µM, respectively.

Take `COC1=CC(=O)C(c2coc3cc(O)ccc3c2=O)=CC1=O` [BOWDICHIONE]: the Activity in the experiment on MCF7 [1] was 1.4 µM; with MCF7 [2], 0.7 µM; with T47D [3] it was above 100 µM; in the experiment with MCF7 [4], 0.9 µM; in the experiment on T47D [5] it was above 100 µM; with T47D [6], above 100 µM. Besides, the values for the Activity in the experiment on T47D [7] and in the experiment with MCF7 [8] were above 100 µM and 0.01 µM, respectively.

These data come from ChEMBL document CHEMBL1153749, “Flavonoids from the heartwood of the Thai medicinal plant Dalbergia parviflora and their effects on estrogenic-responsive human breast cancer cells” (2009).
